In PubChem BioAssay:
The source made the active and inactive calls.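 Rule for the calls, unless noted: active = current rise at least 3 SD above the untreated control mean in each of two repeat wells; inactive = the rest.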

Assays:
[1] = target: Potassium voltage-gated channel subfamily KQT member 1 (Homo sapiens) (UniProt P51787); assay: KCNQ1 channel current potentiators, confirmation, orthogonal assay for KCNQ1 potentiator project, IonWorks patch clamp, KCNQ1-CHO cells (AID 493184); settings: automated patch clamp current, at 10 µM
Summary of the method: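 Test system: KCNQ1-expressing CHO cells. Medium: pH 7.4 external bath. Probe or stimulus: voltage step from -90 mV holding to +40 mV, 2,000 ms. Compound: 10 µM final, single point. Detection: automated perforated-patch electrophysiology. Read-out: percent current increase versus pre-compound level. Repeats: two replicates.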

[2] = target: Potassium voltage-gated channel subfamily E member 1 (Homo sapiens) + Potassium voltage-gated channel subfamily KQT member 1 (Homo sapiens) (UniProt P15382+P51787); assay: KCNQ1/KCNE1 complex potentiators, confirmation, selectivity assay for KCNQ1 potentiator project, thallium flux, CHO-K1 KCNQ1/E1 cells (AID 493186;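 active = mean duplicate activation above the buffer control mean plus 5 SD of those controls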); settings: FluxOR thallium flux, at 10 µM
Summary of the method: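 Material: CHO-K1 cells with KCNQ1/E1 / Timing: dye 90 min, compound 20 min, room temperature / Technique: kinetic thallium-sensitive FluxOR dye fluorescence / Read-out: percent activation scaled between buffer and R-L3 ratio signals / Replicates: tested in duplicate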

Chain of Potassium voltage-gated channel subfamily E member 1 (Homo sapiens) + Potassium voltage-gated channel subfamily KQT member 1 (Homo sapiens) (P51787 whole entry, looked up): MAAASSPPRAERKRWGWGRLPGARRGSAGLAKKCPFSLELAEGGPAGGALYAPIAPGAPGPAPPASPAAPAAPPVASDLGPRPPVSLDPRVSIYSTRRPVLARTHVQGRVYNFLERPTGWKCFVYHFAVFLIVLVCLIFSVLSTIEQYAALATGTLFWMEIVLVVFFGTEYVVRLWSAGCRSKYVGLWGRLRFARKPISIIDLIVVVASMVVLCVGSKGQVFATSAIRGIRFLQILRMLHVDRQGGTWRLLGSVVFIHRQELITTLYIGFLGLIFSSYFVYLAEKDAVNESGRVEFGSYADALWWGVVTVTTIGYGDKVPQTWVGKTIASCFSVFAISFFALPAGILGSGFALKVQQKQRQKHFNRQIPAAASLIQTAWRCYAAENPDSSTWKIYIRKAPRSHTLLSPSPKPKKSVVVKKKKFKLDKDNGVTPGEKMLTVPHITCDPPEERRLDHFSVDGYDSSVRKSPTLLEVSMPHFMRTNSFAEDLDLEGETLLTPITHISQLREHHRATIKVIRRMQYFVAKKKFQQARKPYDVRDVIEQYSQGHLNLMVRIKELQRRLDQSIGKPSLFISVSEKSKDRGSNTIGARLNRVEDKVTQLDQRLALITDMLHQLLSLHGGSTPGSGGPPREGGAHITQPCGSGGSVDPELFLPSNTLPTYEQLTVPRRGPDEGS
Chain of Potassium voltage-gated channel subfamily KQT member 1 (Homo sapiens) (P51787 whole entry, looked up): as above

Compound	outcome [1]	outcome [2]
COc1cc(C2(c3ccc(O)c(OC)c3)C(=O)Nc3c(C)cc(Br)cc32)ccc1O	inactive	–
Cc1ccc(C(=O)O)cc1N=Cc1cc(Br)cc(Br)c1O	inactive	–
O=C(O)CCCN1C(=O)/C(=C\c2ccc(-c3nc4ccccc4s3)o2)SC1=S	inactive	inactive
CCCc1nc2oc3c(NCCCN(C)C)ncnc3c2c2c1CCCC2	inactive	–
CN(CCCNC(=O)CCCOc1cc(=O)n(C)c2ccccc12)Cc1ccccc1	inactive	–
CCCCCCCCCC[n+]1cccc2c3ccccc3ccc21	inactive	–
COc1ccc(NS(=O)(=O)c2ccc3ccccc3c2)c2ncccc12	inactive	–
Cc1nn(-c2cc(C(F)(F)F)ccc2Cl)c2nc(C(Cl)(Cl)Cl)[nH]c(=O)c12	inactive	–
CC(C)NS(=O)(=O)c1ccc(NC(=O)C(C)Oc2ccc(C(=O)c3ccccc3)cc2)cc1 (configuration not stated)	inactive	inactive
CN(C)CCCN(C(=O)CCc1ccccc1)c1nc2ccc(F)cc2s1	inactive	–
Cc1cc(C)c2c(=O)n(CC(=O)Nc3cccc(Cl)c3C)sc2n1	inactive	–
CN(C)S(=O)(=O)N1CCC(CCCC2CCN(S(=O)(=O)N(C)C)CC2)CC1	inactive	–
COc1cc(NC(=O)CSc2ncnc3sc4c(c23)CCC(C)C4)c(C(=O)O)cc1OC (configuration not stated)	inactive	–
Cc1ccc2c(c1)C1CN(C)CCC1N2C(=S)NC(=O)c1ccc(Br)cc1 (configuration not stated)	inactive	–
O=C1C=CC(=O)N1CCNc1ncc(C(F)(F)F)cc1Cl	inactive	inactive
O=C(Nc1ccnn1C1CCN(Cc2cc3ccccc3[nH]2)CC1)C1CCOC1 (configuration not stated)	inactive	–
CCCCN(CC)CCCNC(=O)c1cc2cc3ccc(C)cc3nc2o1	inactive	–
CCN(CC)c1ncnc2sc3c(c12)CCC3	inactive	inactive
